Columns and labels:
[1] = system: isolated perfused mouse hearts; assay: contractile function of isolated perfused mouse hearts
Method in brief: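 Langendorff hearts from male C57BL/6 mice (pentobarbital 300mg/kg i.p., heparin 150 units) perfused at 80 mmHg with KHB (95% O2/5% CO2, 37°C). LV balloon EDP set 2-8 mmHg, paced 600 bpm. Inclusion required LVDP ≥60 mmHg and flow 1.5-3.5 ml/min. After 30 min baseline, coded TAT-TAB1 peptides at 15μM recirculated 15 min in 20 mL KHB. Preliminary runs used three concentrations (n=2). Two-way repeated-measures ANOVA, Bonferroni.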

[2] = system: IRp38α; assay: IRp38α co-expressed with TAB1 in HEK293 cells; type: cell-based; conditions: Fig. 1c
Method in brief: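 HEK293 cells were co-transfected with TAB1 and either p38α (HA-tagged, WT) or the gatekeeper mutant IRp38α, then exposed to BIRB793. p38 and TAB1 phosphorylation were read by immunoblot: dual-phospho p38 (Thr180/Tyr182) 1:4,000, total p38 1:15,000, overnight at 4 °C, ECL detection. Quantitation is from three independent transfections as mean ± s.d., analysed by one-way ANOVA with Bonferroni.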

[3] = system: p38; assay: p38 activation in adult rat ventricular myocytes; type: cell-based; conditions: ARVMs; peptides fused to TAT; immunoblot, Fig. 6c
Method in brief: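 Rat ventricular myocytes were washed in M199 with penicillin, streptomycin, 2mM L-carnitine, 5mM creatine and 5mM taurine, pelleted at 100 g for 2 min and plated on laminin at 37°C in 5% CO2. After 1 h, non-adherent cells were removed and TAT-TAB1(371-416) peptides (WT, A/B mutant, scrambled) added in fresh medium. Immunoblots used dual-phospho p38 (Thr180/Tyr182; 1:4,000) and total p38 (1:15,000) antibodies, with ECL detection. One-way ANOVA, Bonferroni.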

[4] = target: T1, p38α (Mus musculus, UniProt P47811); assay: ITC binding to p38α; conditions: for association with p38α by ITC (in words): p38α alone, non phospho
[5] = system: isolated adult rat cardiac myocytes; assay: viability of adult rat ventricular myocytes; type: cell-based; conditions: ARVMs, later time points; peptides fused to TAT
Method in brief: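 Laminin-plated adult rat ventricular myocytes in supplemented M199 at 37°C in 5% CO2 were exposed to fluorescein (FAM)-labelled TAT-TAB1(371-416) peptides. They were imaged by confocal microscopy at later time points. Cell death was scored as a rounded cell appearance with homogeneous distribution of the fluorescein label.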

[6] = system: p38; assay: p38 dual phosphorylation in isolated perfused mouse hearts; conditions: 15 mins exposure; immunoblot, Fig. 6g
[7] = system: p38 in hearts expressing the p38α Thr106Met gatekeeper mutant (IRα); assay: p38 activity during global myocardial ischemia, IRα hearts; conditions: IRα mouse hearts, global ischemia 5, 10 and 15 mins; 10 μM
[8] = system: p38 in wild-type (WT) hearts; assay: p38 dual phosphorylation during global myocardial ischemia, WT hearts; conditions: WT mouse hearts, global ischemia 5, 10 and 15 mins; 10 μM
[9] = system: p38α; assay: co-transfection of HEK293 cells with TAB1 and p38α, p38 phosphorylation; type: cell-based
[10] = target: [p38α:TAB1(1-438)]complex (Mus musculus, UniProt P47811); assay: ITC binding to [p38α:TAB1
[11] = target: p38α; conditions: time resolved FRET, non phospho p38α; ref Zhang et al., 2005; cited from earlier work
[12] = target: T1, p38α; assay: co-expression of p38α and TAB1 in E. coli, p38α phosphorylation; type: cell-based; conditions: western blot; Fig. 1d, 5d; inhibitors 10 μM
Method in brief: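 Mouse p38α and TAB1 (full-length, 1-438 or 1-418) were co-expressed in E. coli from dual vectors, with p38α in the first MCS and TAB1 in the second. Controls were empty vector and p38α alone.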

[13] = peptides fused to TAT, 15 μM, 15 min, recirculated, n=5 mouse hearts per group

Cc1ccc(-n2nc(C(C)(C)C)cc2NC(=O)Nc2ccc(OCCN3CCOCC3)c3ccccc23)cc1 [BIRB796, reference compound]
inhibition of p38α on effects of perfusion with TAB1(371-416) (WT) ([1]; LVDP and coronary flow, numbers per group WT=7 and WT+I=5, Fig. 6h): attenuates the effects of perfusion with TAB1(371-416) | pattern of phosphorylation on inhibitor exposure, IRp38α coexpressed with TAB1 [2]: altered

TAB1(371-416A/B) (EMSQPTPTPAPGGRVYPVSAPASSAQSTSKTSVTLSLGAPSQGQMV)
p38 activation [3]: but not TAB1(371-416A-B) caused p38 activation | association with p38α by ITC (in words) [4]: no binding was detected

GYGRKKRRQRRRGEMSQPTPTPAPGGRVYPVSVPYSSAQSTSKTSVTLSLVMPSQGQMV [TAT-TAB1(371-416)]
cell death [5]: cell death | p38 dual phosphorylation in perfused hearts [6]: p38 dual phosphorylation | p38 activation [3]: caused p38 activation | coronary flow ([1]; 15 μM, 15 min, recirculated, n=5 mouse hearts per group): reduction in coronary flow | developed pressure [1, 13]: marked reduction in developed pressure | end-diastolic pressure [1, 13]: elevation in the end-diastolic pressure

C[S+]([O-])c1ccc(-c2nc(-c3ccncc3)c(-c3ccc(F)cc3)[nH]2)cc1 (stereo not shown) [SB203580]
p38 activity (phosphorylation of TAB1 and HSP27) with inhibitor [7]: p38 remained active | sensitivity of p38 dual phosphorylation to inhibitor [8]: sensitive | effect of inhibitor on TAB1-enhanced p38α dual phosphorylation ([9]; WTp38α, HEK293 cells, Fig. 1b): SB203580-sensitive

Nc1ncnc2c1ncn2[C@@H]1O[C@H](CO[P@](=O)(O)O[P@](=O)(O)O[P@@](=O)(O)S)[C@@H](O)[C@H]1O [ATPγS]
Kd [10]: 0.0053 mM | affinity for p38α in the presence of TAB1(1-438) (in words) ([10]; ITC, 1:1 stoichiometry): low μM affinity | association with p38α by ITC (in words) [4]: no measurable association by ITC

Nc1ncnc2c1ncn2[C@@H]1O[C@H](COP(=O)(O)OP(=O)(O)OP(=O)(O)O)[C@@H](O)[C@H]1O [ATP]
Kd [11]: 13 ± 5.5 mM

GYGRKKRRQRRRGEMSQPTPTPAPGGRVYPVSAPASSAQSTSKTSVTLSLGAPSQGQMV [TAT-TAB1(371-416A/B)]
maximum concentration that did not cause discernible contractile dysfunction ([1]; isolated mouse heart, preliminary experiments): 15 µM

TAB1: TGF-β-activated protein kinase 1 (TAK1) binding protein 1, scaffold protein (EMSQPTPTPAPGGRVYPVSVPYSSAQSTSKTSVTLSLVMPSQGQMV)
p38α phosphorylation on co-expression in E. coli [12]: enhanced | p38α dual phosphorylation on co-expression in HEK293 cells ([9]; western blot, three independent transfections): enhanced p38α dual phosphorylation

B1: TAB1(1-438): recombinant mouse TAB1(1-438), N-terminal HexaHistidine tag and TEV site (protein)
chain: MAAQRRSLLQSEQQPSWTDDLPLCHLSGVGSASNRSYSADGKGTESHPPEDNWLKFRSENNCFLYGVFNGYDGNRVTNFVAQRLSAELLLGQLNTEHTEADVRRVLLQAFDVVERSFLESIDDALAEKASLQSQLPEGVPQHQLPPQYQKILERLKALEREISGGAMAVVAVLLNSKLYVANVGTNRALLCKSTVDGLQVTQLNMDHTTENEDELFRLSQLGLDAGKIKQMGVICGQESTRRIGDYKVKYGYTDIDLLSAAKSKPIIAEPEIHGAQPLDGVTGFLVLMSEGLYKALEAAHGPGQANQEIAAMIDTEFAKQTSLDAVAQAVVDRVKRIHSDTFASGGERAKFCPRHEDMTLLVRNFGYPLGEMSQPTPTPAPGGRVYPVSVPYSSAQSTSKTSVTLSLVMPSQGQMVNGSHSASTLDEATPTLTNQSPT
−TΔS ([4]; 25°C, ΔG = ΔH-TΔS): 5.1 kcal/mol | association with p38α by ITC (in words) [4]: binding affinity in the low micromolar range

From PMC3822283 (Nature structural & molecular biology, 2013)
